This passage reports IC50 and selectivity ratio results from ChEMBL document CHEMBL2169835, “Flavonoid dimers as novel, potent antileishmanial agents” (J Med Chem, 2012).

Series [1] in a line: Cytotoxicity against mouse Peritoneal macrophages cells after 72 hrs by MTS assay. The series is classed as cell-based. The settings on record: Peritoneal macrophage cell. The method in brief:
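Primary mouse peritoneal elicited macrophages were seeded at 2 × 10^4 cells per well in DMEM with 10% heat-inactivated FBS. They were exposed to graded doses for 72 h at 37 °C in 5% CO2. Survival was read by MTS/PMS tetrazolium reduction (OD 490 nm) relative to untreated control. The IC50 was the concentration halving OD. Results are mean ± SEM of 1–4 independent experiments.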
In general terms: Formazan colour is commonly taken as a measure of viable cells.

The test system of series [2] is Leishmania donovani. Kind of series: Antimicrobial activity against SSG-resistant Leishmania donovani 39 amastigote infected in mouse peritoneal macrophages assessed as inhibition of parasite growth after 72 hrs by Giemsa staining method. The series is classed as functional, organism-based. The settings on record: Leishmania donovani, 39, 72 h. The method in brief: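 Mouse peritoneal elicited macrophages were seeded on coverslips at 1 × 10^5 cells per well in DMEM with 10% heat-inactivated FBS and left to attach overnight. They were infected overnight with late-log Ld39 promastigotes (parasite:macrophage 20:1) at 37 °C, 5% CO2, then washed. Compounds were applied for 72 h at 37 °C. Giemsa-stained amastigotes per 100 macrophages gave IC50; N = 1−3.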

The test system of series [3] is Leishmania donovani. Kind of series: Antimicrobial activity against SSG-resistant Leishmania donovani 39 promastigote assessed as inhibition of parasite growth after 72 hrs by MTS assay. The series is classed as functional, organism-based. The conditions noted are these: Leishmania donovani, 39, 72 h. The method in brief: (§1)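 Promastigotes were grown in Schneider's medium pH 6.9 with 10% heat-inactivated FBS at 27 °C, seeded at 1 × 10^5 per well, and exposed to serial concentrations for 72 h at 27 °C. Compounds were in DMSO (≤1% final) or water. MTS:PMS (20:1) was added for 4 h, then OD490 was read. Survival was % of untreated control; IC50 = concentration halving OD; N = 1−4.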

Series [4] is described as follows: Therapeutic index, ratio of IC50 for mouse Peritoneal macrophages to IC50 for SSG-resistant Leishmania donovani 39 amastigote infected in mouse peritoneal macrophages. The conditions noted are these: read-out: Ratio IC50.
Series [5] has as its system Leishmania donovani. Kind of series: Antimicrobial activity against wild-type Leishmania donovani AG83 promastigote assessed as inhibition of parasite growth after 72 hrs by MTS assay. The settings on record: AG83, 72 h. Format: functional, organism-based. The method in brief: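 Promastigotes were grown in Schneider's medium pH 6.9 with 10% heat-inactivated FBS at 27 °C, seeded at 1 × 10^5 per well, and exposed to serial concentrations for 72 h at 27 °C. Compounds were in DMSO (≤1% final) or water. MTS:PMS (20:1) was added for 4 h, then OD490 was read.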

Series [6] relates to RAW264.7. The experiment in a line: Cytotoxicity against mouse RAW264.7 cells after 72 hrs by MTS assay. The settings on record: RAW264.7, 72 h. The series is classed as cell-based. The method in brief:
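RAW 264.7 murine macrophage line was plated at 1 × 10^4 cells per well in supplemented DMEM. Cells received a graded compound series for 72 h at 37 °C, 5% CO2, with a maximum of 1% DMSO. Viability was measured by MTS with PMS coupling at OD 490 nm, as percent of untreated control. The IC50 was the concentration reducing OD by half, given as mean ± SEM, N = 1–4.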

Series [7] concerns Leishmania donovani. Kind of series: Antimicrobial activity against pentamidine-resistant Leishmania donovani AG83PentR50 promastigote assessed as inhibition of parasite growth after 72 hrs by MTS assay. The series is classed as functional, organism-based. The conditions noted are these: AG83PentR50, 72 h. The method in brief: as §1
Series [8] is described as follows: Therapeutic index, ratio of IC50 for mouse Peritoneal macrophages to IC50 for SSG-resistant Leishmania donovani 39 promastigote. The settings on record: read-out: Ratio IC50. The method in brief: (§2)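 Index is PEM cytotoxicity IC50 over promastigote IC50. For PEM, cells were seeded at 2 × 10^4 per well in supplemented DMEM, given graded doses for 72 h at 37 °C, 5% CO2, and read by MTS survival.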

A short description of series [9]: Therapeutic index, ratio of IC50 for mouse Peritoneal macrophages to IC50 for pentamidine-resistant Leishmania donovani AG83PentR50 promastigote. The conditions noted are these: read-out: Ratio IC50. The method in brief:
as §2

Series [10] in a line: Therapeutic index, ratio of IC50 for mouse PEM cells to IC50 for wild-type Leishmania donovani AG83 promastigote. Format: cell-based. The conditions noted are these: read-out: Ratio IC50. The method in brief: as §2

`O=c1cc(-c2ccc(OCCOCCN(CCOCCOc3ccc(-c4cc(=O)c5cc(F)ccc5o4)cc3)Cc3ccncc3)cc2)oc2ccc(F)cc12`: the IC50 (as a rule, the concentration at which inhibition is half-maximal) in series [1] was more than 100 µM; in series [2], 3.1 µM; in series [3], 0.36 µM; in series [5], 0.31 µM. Besides, the selectivity ratio in series [4] was more than 32.3.

Regarding `CCCCCCCCCCCCCCCCOP(=O)([O-])OCC[N+](C)(C)C` [MILTEFOSINE], the IC50 in series [1] was found to be 75.3 µM; in series [2] it was 16 µM; in series [6], 20 µM; in [7], 9.3 µM; in series [3], 17.3 µM.

Regarding `O=c1cc(-c2ccc(OCCOCCN(CCOCCOc3ccc(-c4cc(=O)c5ccccc5o4)cc3)Cc3cccnc3)cc2)oc2ccccc12`, the IC50 stood at 33.1 µM in series [1], 2.4 µM in series [2], 0.98 µM in series [3] and 0.56 µM in [5]. The selectivity ratio in series [4] was 13.8.

In the case of `O=c1cc(-c2ccc(OCCOCCN(CCOCCOc3ccc(-c4cc(=O)c5ccccc5o4)cc3)Cc3ccncn3)cc2)oc2ccccc12`, the IC50 in [1] was more than 33 µM; in series [2], 1.4 µM; in [3], 0.58 µM; in series [5], 0.44 µM. For the same compound, the selectivity ratio in series [4] is more than 23.6.

In the case of `O=c1cc(-c2ccc(OCCOCCN(CCOCCOc3ccc(-c4cc(=O)c5ccccc5o4)cc3)Cc3ccncc3Br)cc2)oc2ccccc12`, the IC50 in series [1] was more than 100 µM; in [2] it was more than 7.6 µM; in [3], more than 50 µM; in series [5], 0.65 µM. Besides, the selectivity ratio in [4] was more than 13.1.

Take `O=c1c(OCCOCCN(CCOCCOc2c(-c3ccccc3)oc3ccccc3c2=O)Cc2ccncc2)c(-c2ccccc2)oc2ccccc12`: the IC50 was more than 33 µM in [1], 3.1 µM in series [2], 3.1 µM in series [3] and 2.5 µM in series [5]. The selectivity ratio in [4] is more than 10.6.

`O=c1cc(-c2ccc(OCCOCCN(CCOCCOc3ccc(-c4cc(=O)c5ccccc5o4)cc3)Cc3ccccn3)cc2)oc2ccccc12`: the half-inhibitory concentration (IC50) in series [1] is more than 33 µM; in series [2] it was 4.1 µM; in [6], 53 µM; in [3], 4.2 µM; in [5], 5 µM. For the same compound, the selectivity ratio in [4] was more than 8.

On to `NC[C@@H]1O[C@H](O[C@H]2[C@@H](O)[C@H](O[C@@H]3[C@@H](O)[C@H](N)C[C@H](N)[C@H]3O[C@H]3O[C@H](CO)[C@@H](O)[C@H](O)[C@H]3N)O[C@@H]2CO)[C@H](N)[C@@H](O)[C@@H]1O` [PAROMOMYCIN], for which the IC50 is more than 100 µM in series [1]; 41 µM in series [2]; more than 100 µM in series [6]; 85.5 µM in series [7]; 24.5 µM in [3]; 62.6 µM in [5]. Also, the selectivity ratio is more than 4.1 in series [8], more than 1.2 in series [9], more than 1.6 in series [10] and more than 2.4 in [4].

`COc1cc(-c2cc(=O)c3ccccc3o2)ccc1OCCOCCN(CCOCCOc1ccc(-c2cc(=O)c3ccccc3o2)cc1OC)Cc1ccncc1`: the IC50 was 2.7 µM in series [1], 0.69 µM in series [3] and 0.63 µM in series [5].

Turning to `N#Cc1cc(CN(CCOCCOc2ccc(-c3cc(=O)c4ccccc4o3)cc2)CCOCCOc2ccc(-c3cc(=O)c4ccccc4o3)cc2)ccn1`, the IC50 was more than 92 µM in [1], 7.6 µM in series [2], more than 50 µM in [3] and 1.1 µM in [5]. For the same compound, in series [4], the selectivity ratio was more than 12.1.

Turning to `O=c1cc(-c2ccc(OCCN(CCOc3ccc(-c4cc(=O)c5ccccc5o4)cc3)Cc3ccncc3)cc2)oc2ccccc12`, the IC50 was more than 58 µM in series [1], 5.8 µM in series [2], more than 50 µM in [3] and 1.4 µM in [5]. Moreover, the selectivity ratio in series [4] was more than 10.

Regarding `O=c1cc(-c2ccccc2OCCOCCN(CCOCCOc2ccccc2-c2cc(=O)c3ccccc3o2)Cc2ccncc2)oc2ccccc12`, the IC50 was more than 11 µM in series [1], 7 µM in [2], 4 µM in series [3] and 2.3 µM in series [5]. Besides, the selectivity ratio in series [4] is more than 1.6.

Consider `Cc1ccc2oc(-c3ccc(OCCOCCOCCOCCOCCOc4ccc(-c5cc(=O)c6cc(C)ccc6o5)cc4)cc3)cc(=O)c2c1`, for which the IC50 in series [6] is more than 100 µM; in series [7] it was more than 24 µM; in series [3], 4.3 µM; in series [5] it was more than 24 µM.

On to `Cc1ccc2c(=O)cc(-c3ccc(OCCOCCOCCOCCOc4ccc(-c5cc(=O)c6ccc(C)cc6o5)cc4)cc3)oc2c1`, for which the IC50 is 88.6 µM in series [6], more than 24 µM in [7], more than 24 µM in series [3] and more than 24 µM in [5].

For `O=c1cc(-c2ccc(OCCOCCOCCOCCOc3ccc(-c4cc(=O)c5ccccc5o4)cc3)cc2)oc2ccccc12`, the IC50 is more than 100 µM in series [6], more than 24 µM in [7], more than 24 µM in series [3] and more than 24 µM in series [5].

As to `Cc1c(-c2ccc(OCCOCCOCCOCCOc3ccc(-c4oc5ccccc5c(=O)c4C)cc3)cc2)oc2ccccc2c1=O`, the IC50 in series [6] was 8.1 µM; in series [7], more than 20 µM; in [3], more than 19 µM; in series [5], 6.9 µM.

As for `O=c1cc(-c2ccc(OCCOCCOCCOc3ccc(-c4cc(=O)c5ccccc5o4)cc3)cc2)oc2ccccc12`, the IC50 was more than 95 µM in series [6], more than 24 µM in series [7], more than 24 µM in series [3] and more than 24 µM in series [5].

Take `O=c1cc(-c2ccc(OCCOCCOCCOCCOCCOCCOCCOc3ccc(-c4cc(=O)c5ccccc5o4)cc3)cc2)oc2ccccc12`: the IC50 worked out at 4.8 µM in series [6], 7.3 µM in series [7], 10.3 µM in series [3] and 6.2 µM in series [5].

Take `O=c1cc(-c2cccc(OCCOCCN(CCOCCOc3cccc(-c4cc(=O)c5ccccc5o4)c3)Cc3ccncc3)c2)oc2ccccc12`: the IC50 is more than 50 µM in series [1], 2.3 µM in series [2], 0.44 µM in series [3] and 0.19 µM in [5]. Further, the selectivity ratio in series [4] is more than 21.7.

On to `O=c1cc(-c2ccc(OCCOCCOCCOCCOCCOc3ccc(-c4cc(=O)c5c(O)cc(O)cc5o4)cc3)cc2)oc2cc(O)cc(O)c12`, for which the IC50 in [6] is more than 200 µM; in [7], 2.6 µM; in series [3], 1.8 µM; in [5], 2.3 µM.

In the case of `COc1c(-c2ccc(OCCOCCN(CCOCCOc3ccc(-c4oc5ccccc5c(=O)c4OC)cc3)Cc3ccncc3)cc2)oc2ccccc2c1=O`, the IC50 was more than 50 µM in series [1], 5.2 µM in series [2], 0.98 µM in series [3] and 0.98 µM in series [5]. Moreover, the selectivity ratio in series [4] is more than 9.6.

For the compound `O=c1cc(-c2ccc(OCCOCCNCCOCCOc3ccc(-c4cc(=O)c5ccccc5o4)cc3)cc2)oc2ccccc12`, the IC50 in [6] came out at 2.1 µM; in series [7], 1.1 µM; in [3], 2.3 µM; in [5], 3.3 µM.

In the case of `CCc1ccc2oc(-c3ccc(OCCOCCOCCOCCOc4ccc(-c5cc(=O)c6cc(CC)ccc6o5)cc4)cc3)cc(=O)c2c1`, the IC50 in [6] was more than 100 µM; in [7], more than 24 µM; in series [3], more than 24 µM; in series [5], more than 24 µM.

Regarding `Cc1ccc2oc(-c3ccc(OCCOCCOCCOCCOCCOCCOc4ccc(-c5cc(=O)c6cc(C)ccc6o5)cc4)cc3)cc(=O)c2c1`, the half-inhibitory concentration (IC50) in [6] was more than 100 µM; in series [7], more than 24 µM; in series [3], 3.6 µM; in [5], 2.2 µM.

As for `O=c1cc(-c2ccc(OCCOCCOCCOCCOc3ccc(-c4cc(=O)c5ccc(F)cc5o4)cc3)cc2)oc2cc(F)ccc12`, the IC50 in [6] is more than 200 µM; in [7], 2.3 µM; in series [3] it was 2.4 µM; in [5], 2.6 µM.

Regarding `O=c1cc(-c2ccc(OCCOCCN(CCOCCOc3ccc(-c4cc(=O)c5ccccc5o4)cc3)Cc3ccnc(Br)c3)cc2)oc2ccccc12`, the IC50 in [1] was more than 100 µM; in series [2], more than 10 µM; in series [3] it was more than 50 µM; in series [5], 1.8 µM. Moreover, the selectivity ratio in series [4] was more than 10.
